Columns and labels:
Assay type in all cases: functional
NCI-H226 = test: Growth inhibition of human NCI-H226 cells assessed as cell growth at 10 uM incubated for 48 hrs by sulforhodamine B assay relative to control; details: NCI-H226, 48 h, read-out: Activity
Method in brief: (§1)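 Run in the standard NCI 60-cell-line screen. Cells were exposed to drug for two days, and the read-out was sulforhodamine B staining. Compound was tested at a single final concentration of 10 µM in every line, and results are reported as growth percent.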

[1] = Growth inhibition of human COLO205 cells assessed as cell growth at 10 uM incubated for 48 hrs by sulforhodamine B assay relative to control; details: COLO 205, 48 h, read-out: Activity; method in brief: as §1
[2] = Growth inhibition of human OVCAR5 cells incubated for 48 hrs by sulforhodamine B assay; details: OVCAR-5, 48 h
Method in brief: (§2)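 NCI 60-cell-line panel, standard protocol. Cells exposed to compound for two days, growth read by sulforhodamine B staining. Tested at five 10-fold dilutions, top concentration 100 µM, to give dose-response curves.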

[3] = Growth inhibition of human UACC257 cells assessed as cell growth at 10 uM incubated for 48 hrs by sulforhodamine B assay relative to control; details: UACC-257, 48 h, read-out: Activity
Method in brief: (§3)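 NCI 60-cell line standard protocol, one-dose screen: single final concentration 10 µM, 2-day drug exposure, sulforhodamine B (SRB) endpoint; read-out is growth percent relative to untreated control.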

[4] = Growth inhibition of human SF295 cells assessed as cell growth at 10 uM incubated for 48 hrs by sulforhodamine B assay relative to control; details: SF-295, 48 h, read-out: Activity; method in brief: as §1
ACHN = test: Growth inhibition of human ACHN cells assessed as cell growth at 10 uM incubated for 48 hrs by sulforhodamine B assay relative to control; details: read-out: Activity; method in brief: as §1
786-0 [5] = test: Growth inhibition of human 786-0 cells incubated for 48 hrs by sulforhodamine B assay; details: 786-0, 48 h; method in brief: as §2
HT-29 = test: Growth inhibition of human HT-29 cells incubated for 48 hrs by sulforhodamine B assay; details: HT-29, 48 h; method in brief: as §2
[6] = Growth inhibition of human UACC62 cells incubated for 48 hrs by sulforhodamine B assay; details: UACC-62, 48 h
Method in brief: (§4)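 Tested in the standard NCI 60-cell-line protocol with two-day drug exposure and a sulforhodamine B endpoint. Compounds were first screened at a single final concentration of 10 µM, reported as growth percent. They were then run as five 10-fold dilutions starting from a high concentration of 100 µM to give dose-response curves.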

MDA-MB-231 = test: Growth inhibition of human MDA-MB-231 cells incubated for 48 hrs by sulforhodamine B assay; details: MDA-MB-231, 48 h; method in brief: as §2
[7] = Growth inhibition of human RPMI8226 cells assessed as cell growth at 10 uM incubated for 48 hrs by sulforhodamine B assay relative to control; details: RPMI-8226, 48 h, read-out: Activity; method in brief: as §1
[8] = Growth inhibition of human MOLT4 cells incubated for 48 hrs by sulforhodamine B assay; details: MOLT-4, 48 h; method in brief: as §2
A498 = test: Growth inhibition of human A498 cells incubated for 48 hrs by sulforhodamine B assay; details: A498, 48 h
[9] = Growth inhibition of human SF539 cells assessed as cell growth at 10 uM incubated for 48 hrs by sulforhodamine B assay relative to control; details: SF-539, 48 h, read-out: Activity
Method in brief: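 Single-dose screen in the NCI 60-cell-line panel at one final concentration of 10 µM. Two-day drug exposure with a sulforhodamine B endpoint. Values are growth percent for each cell line.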

T47D = test: Growth inhibition of human T47D cells assessed as cell growth at 10 uM incubated for 48 hrs by sulforhodamine B assay relative to control; details: read-out: Activity; method in brief: as §3
[10] = Growth inhibition of human OVCAR8 cells assessed as cell growth at 10 uM incubated for 48 hrs by sulforhodamine B assay relative to control; details: OVCAR-8, 48 h, read-out: Activity; method in brief: as §1
[11] = Growth inhibition of human Hs 578T cells assessed as cell growth at 10 uM incubated for 48 hrs by sulforhodamine B assay relative to control; details: read-out: Activity
786-0 [12] = test: Growth inhibition of human 786-0 cells assessed as cell growth at 10 uM incubated for 48 hrs by sulforhodamine B assay relative to control; details: 786-0, 48 h, read-out: Activity; method in brief: as §1
NCI/ADR-RES = test: Growth inhibition of human NCI/ADR-RES cells incubated for 48 hrs by sulforhodamine B assay; method in brief: as §2
[13] = Growth inhibition of human UACC257 cells incubated for 48 hrs by sulforhodamine B assay; details: UACC-257, 48 h; method in brief: as §4
NCI-H322M = test: Growth inhibition of human NCI-H322M cells incubated for 48 hrs by sulforhodamine B assay; method in brief: as §2
[14] = Growth inhibition of human TK10 cells incubated for 48 hrs by sulforhodamine B assay; details: TK-10, 48 h; method in brief: as §4
SK-MEL-28 = test: Growth inhibition of human SK-MEL-28 cells incubated for 48 hrs by sulforhodamine B assay; details: SK-MEL-28, 48 h; method in brief: as §2
[15] = Growth inhibition of human SW620 cells incubated for 48 hrs by sulforhodamine B assay; details: SW-620, 48 h; method in brief: as §4
[16] = Growth inhibition of human SKOV3 cells assessed as cell growth at 10 uM incubated for 48 hrs by sulforhodamine B assay relative to control; details: SK-OV-3, 48 h, read-out: Activity; method in brief: as §1
SK-MEL-2 = test: Growth inhibition of human SK-MEL-2 cells incubated for 48 hrs by sulforhodamine B assay; details: SK-MEL-2, 48 h; method in brief: as §2
[17] = Growth inhibition of human HOP62 cells assessed as cell growth at 10 uM incubated for 48 hrs by sulforhodamine B assay relative to control; details: HOP-62, 48 h, read-out: Activity; method in brief: as §1
NCI-H460 = test: Growth inhibition of human NCI-H460 cells assessed as cell growth at 10 uM incubated for 48 hrs by sulforhodamine B assay relative to control; details: NCI-H460, 48 h, read-out: Activity; method in brief: as §1
SR = test: Growth inhibition of human SR cells incubated for 48 hrs by sulforhodamine B assay; method in brief: as §4
[18] = read-out: pLC50 (the source's name) (converted)

Q: For `CC(C)[C@@]12C[C@@H](NC(=O)CO)[C@@](C)(O1)[C@@H]1CC[C@@H](C)[C@H]1[C@@H]2OC(=O)c1ccc2ccccc2c1`, which growth at 10 µM (NCI-H226) is on record?
A: The growth at 10 µM was 90.2%.

Q: What about the growth at 10 µM [1] of the same molecule?
A: Its growth at 10 µM is 110%.

Q: What about the GI50 [2] of the same molecule?
A: Its GI50 is 15.5 µM.

Q: And the LC50 [2]?
A: The LC50 was 55 µM.

Q: And the TGI ([2]; read-out: pTGI (converted))?
A: Its TGI is 28.8 µM.

Q: And the growth at 10 µM [3]?
A: Its growth at 10 µM is 101%.

Q: What about the growth at 10 µM [4] of the same molecule?
A: The growth at 10 µM was 82.5%.

Q: What about the growth at 10 µM (ACHN) of the same molecule?
A: The growth at 10 µM was 8.4%.

Q: And the GI50 (786-0 [5])?
A: Its GI50 is 13.8 µM.

Q: And the LC50 (786-0 [5])?
A: The LC50 was 56.2 µM.

Q: What about the TGI (786-0 [5]; read-out: pTGI (converted)) of the same molecule?
A: The TGI was 28.2 µM.

Q: And the GI50 (HT-29)?
A: Its GI50 is 17.4 µM.

Q: What about the LC50 (HT-29) of the same molecule?
A: Its LC50 is 60.3 µM.

Q: And the TGI (HT-29; read-out: pTGI (converted))?
A: The TGI was 32.4 µM.

Q: What about the GI50 [6] of the same molecule?
A: Its GI50 is 13.5 µM.

Q: And the LC50 (lethal concentration, 50% net cell kill) [6]?
A: The LC50 (lethal concentration, 50% net cell kill) was 55 µM.

Q: And the TGI ([6]; read-out: pTGI (converted))?
A: Its TGI is 26.9 µM.

Q: What about the GI50 (MDA-MB-231) of the same molecule?
A: The GI50 was 15.1 µM.

Q: What about the CC50 (MDA-MB-231; [18]) of the same molecule?
A: The CC50 was 67.6 µM.

Q: And the TGI (MDA-MB-231; read-out: pTGI (converted))?
A: Its TGI is 32.4 µM.

Q: What about the growth at 10 µM [7] of the same molecule?
A: The growth at 10 µM was 67.6%.

Q: And the GI50 [8]?
A: The GI50 was 18.6 µM.

Q: And the LC50 [8]?
A: Its LC50 is 89.1 µM.

Q: And the TGI ([8]; read-out: pTGI (converted))?
A: The TGI was 40.7 µM.

Q: What about the LC50 (A498) of the same molecule?
A: Its LC50 is 29.5 µM.

Q: What about the GI50 (A498; read-out: GI50) of the same molecule?
A: The GI50 was 1620 nM.

Q: What about the GI50 (A498; read-out: pGI50 (converted)) of the same molecule?
A: Its GI50 is 1620 nM.

Q: What about the TGI (A498; read-out: pTGI (converted)) of the same molecule?
A: The TGI was 6.31 µM.

Q: And the growth at 10 µM [9]?
A: Its growth at 10 µM is 84.6%.

Q: And the growth at 10 µM (T47D)?
A: The growth at 10 µM was 67.9%.

Q: What about the growth at 10 µM [10] of the same molecule?
A: Its growth at 10 µM is 51.3%.

Q: And the growth at 10 µM [11]?
A: The growth at 10 µM was -18.3%.

Q: And the growth at 10 µM (786-0 [12])?
A: The growth at 10 µM was 85%.

Q: What about the GI50 (NCI/ADR-RES) of the same molecule?
A: The GI50 was 11 µM.

Q: What about the LC50 (NCI/ADR-RES) of the same molecule?
A: Its LC50 is 57.5 µM.

Q: What about the TGI (NCI/ADR-RES; read-out: pTGI (converted)) of the same molecule?
A: The TGI was 25.1 µM.

Q: And the GI50 [13]?
A: The GI50 was 16.2 µM.

Q: And the CC50 [13, 18]?
A: Its CC50 is 64.6 µM.

Q: And the TGI ([13]; read-out: pTGI (converted))?
A: The TGI was 32.4 µM.

Q: And the GI50 (NCI-H322M)?
A: The GI50 was 13.5 µM.

Q: What about the LC50 (NCI-H322M) of the same molecule?
A: The LC50 was 52.5 µM.

Q: What about the TGI (NCI-H322M; read-out: pTGI (converted)) of the same molecule?
A: The TGI was 26.9 µM.

Q: What about the GI50 [14] of the same molecule?
A: Its GI50 is 19.1 µM.

Q: What about the CC50 [14, 18] of the same molecule?
A: The CC50 was 60.3 µM.

Q: And the TGI ([14]; read-out: pTGI (converted))?
A: Its TGI is 33.9 µM.

Q: And the GI50 (SK-MEL-28)?
A: Its GI50 is 16.6 µM.

Q: And the LC50 (SK-MEL-28)?
A: The LC50 was 57.5 µM.

Q: And the TGI (SK-MEL-28; read-out: pTGI (converted))?
A: Its TGI is 30.9 µM.

Q: What about the GI50 [15] of the same molecule?
A: The GI50 was 16.6 µM.

Q: And the LC50 (50% lethal concentration) [15]?
A: Its LC50 (50% lethal concentration) is 72.4 µM.

Q: What about the TGI ([15]; read-out: pTGI (converted)) of the same molecule?
A: The TGI was 34.7 µM.

Q: And the growth at 10 µM [16]?
A: The growth at 10 µM was 96.4%.

Q: What about the GI50 (SK-MEL-2) of the same molecule?
A: The GI50 was 17 µM.

Q: What about the LC50 (SK-MEL-2) of the same molecule?
A: Its LC50 is 60.3 µM.

Q: And the TGI (SK-MEL-2; read-out: pTGI (converted))?
A: The TGI was 31.6 µM.

Q: And the growth at 10 µM [17]?
A: Its growth at 10 µM is 89.3%.

Q: And the growth at 10 µM (NCI-H460)?
A: Its growth at 10 µM is 92.6%.

Q: What about the GI50 (SR) of the same molecule?
A: The GI50 was 17.8 µM.

Q: What about the LC50 (SR) of the same molecule?
A: Its LC50 is 81.3 µM.

Q: And the TGI (SR; read-out: pTGI (converted))?
A: Its TGI is 38 µM.
